Shown are actives, neighbours in structure and some others; about 1.8% of the full set was active somewhere.
CHRM4 agonist: agonists of human muscarinic M4 receptor (CHRM4). P08173. CHO-K1 hM4/Gqi5, Fluo-8 calcium fluorescence; vehicle 0%, full acetylcholine response 100%. activation, % at 3 µM. 360,000 compounds, 0.14% hits;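 active = activation above the run mean over all test wells plus 3 SD, cut at about 32% in these data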;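 note: peak over basal fluorescence ratio per well then scaled between controls; 0% = DMSO wells and 100% = acetylcholine at EC100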
Target sequence (P08173 whole entry, looked up): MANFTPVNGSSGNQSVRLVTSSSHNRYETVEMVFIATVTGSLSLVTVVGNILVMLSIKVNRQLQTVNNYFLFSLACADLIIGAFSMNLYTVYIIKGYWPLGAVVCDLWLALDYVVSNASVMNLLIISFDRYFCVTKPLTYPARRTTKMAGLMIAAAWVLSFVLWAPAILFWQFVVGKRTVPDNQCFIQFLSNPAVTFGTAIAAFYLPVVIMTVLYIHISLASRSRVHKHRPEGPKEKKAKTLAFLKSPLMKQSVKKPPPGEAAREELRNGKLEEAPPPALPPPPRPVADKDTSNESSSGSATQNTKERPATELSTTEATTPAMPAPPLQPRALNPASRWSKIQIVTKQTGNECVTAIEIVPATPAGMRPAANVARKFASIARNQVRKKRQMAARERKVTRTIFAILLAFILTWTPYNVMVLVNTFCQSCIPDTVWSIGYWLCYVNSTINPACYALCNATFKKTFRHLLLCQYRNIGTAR
CHRM5 agonist: CHRM5 agonism in calcium assay. P08912. CHO-K1 hM5 cells, Fluo-8 calcium fluorescence; 0% DMSO wells, 100% maximal acetylcholine response. activation, % at 3 µM. 360,000 compounds, 0.19% hits;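 active = activation above the run's mean over test compounds plus 3 SD, cut at about 23% in these data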;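 note: signal is peak over basal fluorescence ratio across the kinetic read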
CHRM5 antagonist: antagonists of human muscarinic M5 receptor (CHRM5); 360,000 compounds, 0.59% hits; inhibition, % at 3 µM; AID 624040; CHO-hM5 cells, Fluo-8 calcium fluorescence, ACh EC80;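 active = inhibition above a per-plate cutoff, the mean of that plate's test compounds plus 3 SD, cut at about 27% in these data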;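 note: 0% = acetylcholine EC80 with DMSO and 100% = DMSO without agonist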
M4 PAM: positive allosteric modulators of human muscarinic M4 receptor. P08173. CHO-K1 hM4/Gqi5, Fluo-8 calcium fluorescence, ACh EC20; 0% = ACh EC20, 100% = maximal ACh. activation, % at 3 µM. 360,000 compounds, 0.4% hits;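 active = activation above its plate's cutoff, the mean activation of sample wells plus 3 SD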
M5 PAM: potentiates acetylcholine response at human M5 receptor; AID 624038; activation, % at 3 µM; CHO-K1 hM5, Fluo-8 calcium, ACh EC20 PAM; 0% = ACh EC20, 100% = ACh EC100; 360,000 compounds, 0.3% hits;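 active = activation above the run cutoff, the mean activation of all test compounds plus 3 SD, cut at about 18% in these data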
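Assay system: CHO-K1 hM5 cells / Incubation: Fluo-8 loading 80 min at 37 °C plus 30 min room temperature / Technique: Fluo-8 calcium dye fluorescence, kinetic read / Repeats: single replicate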
CHRM4 antagonist: blocks acetylcholine activation of human M4 receptor | 360,000 compounds, 0.73% hits | P08173 | inhibition, % at 3 µM | CHO-hM4 cells, ACh EC80, Fluo-8 calcium fluorescence;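 active = inhibition above its plate's cutoff, the mean inhibition of sample wells plus 3 SD, cut at about 27% in these data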;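 note: 0% = acetylcholine EC80 with DMSO and 100% = DMSO without agonist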
* hit, by the source's call.

SMILES	CHRM4 agonist	CHRM5 agonist	CHRM5 antagonist	M4 PAM	M5 PAM	CHRM4 antagonist
O=c1[nH]c(C2CCN(S(=O)(=O)c3ccccc3F)CC2)nc2c1nnn2Cc1ccc2c(c1)OCCO2	1.3	-0.5	-16.4	6.0	13.3	-14.4
CC(C)[C@H](NC(=O)C1CCN(S(=O)(=O)c2ccccc2)CC1)C(=O)NCc1ccccc1	0.5	-1.7	-13.5	14.7*	13.3	-11.2
COc1cc(C(C)n2nnc3ccccc32)ccc1O (stereo not given)	0.5	-0.8	2.7	-2.8	-3.8	-1.1
CC(C)C12CN3CC(C(C)C)(CN(C1)C3c1ccccc1)C2O (stereo not given)	1.2	5.9	1.5	32.4*	-2.4	-0.2
Cc1cccc(N(CC(=O)N2CCCC2)S(C)(=O)=O)c1	-0.1	2.8	-1.7	-1.2	4.7	6.8
NC(c1csc(NC(=O)Nc2cccc(Cl)c2)n1)C1CCCCC1 (stereo not given)	37.6*	4.2	8.7	0.7	5.8	38.6*
OC[C@@H]1CN(Cc2ccccc2)C[C@H](n2cnc3c(NC4CC4)ncnc32)O1	0.8	-0.2	6.6	4.2	-2.1	-4.6
CN(C)CCn1c2c(c(SCC(=O)Nc3ccccc3)nc1=O)CCCC2	-0.2	-3.0	-8.2	-0.3	5.6	4.7
Cn1c(=Nc2ccc(N3CCOCC3)cc2)ccc2ccccc21	1.6	-1.9	39.3*	-5.1	-21.1	20.6
CC1CCc2c(nc3nc[nH]n3c2=O)C1 (stereo not given)	-0.8	1.9	-9.0	14.3	4.1	9.2
C=CS(=O)(=O)N(Cc1ccc(Cl)c(Cl)c1)C[C@@H](O)CO	0.7	0.8	-2.0	-3.3	0.5	-1.2
COCc1cccc(-c2csc(C(O)c3ccccc3)n2)c1 (stereo not given)	11.3	5.4	8.2	-7.4	-8.8	1.6
CC(C)[C@H](NC(=O)OCc1ccccc1)C(=O)OCC(=O)NC1(C#N)CCCC1	1.3	-5.2	-2.4	15.9*	10.8	0.7
Cc1occc1-c1nnc(SCC(=O)Nc2nc(C(C)(C)C)cs2)o1	22.0	6.3	29.6*	-8.8	-23.3	19.1
Cc1cccc(C)c1NC(=O)C(c1ccccc1)n1c(=O)c(-c2ccco2)nc2ccccc21 (stereo not given)	0.8	2.2	2.3	7.6	4.2	-4.5
CC(C)CNS(=O)(=O)c1ccc(CCC(=O)NC2CCCCC2)cc1	1.8	7.3	-13.9	1.1	19.8*	-7.8
CCOC(=O)Cc1csc(N/N=C/c2ccccc2)n1	6.6	-2.4	-6.4	24.0*	17.8	-12.1
COCc1ccc(CN2CCCC(CCC(=O)NCc3ccc(C)o3)C2)o1 (stereo not given)	0.8	-0.9	-7.1	3.2	7.5	-14.0
COc1ccc(/C=N/NC(=O)c2ccc3ccccc3c2)cc1OS(=O)(=O)c1ccc(NC(C)=O)cc1	15.7	0.9	13.0	-16.6	-16.7	27.9*
Cc1nonc1NC(=O)CSc1nnc(N)s1	0.4	-0.9	6.2	-1.9	3.7	5.8
CC1CCCC(C)N1CCCNC(=O)Cn1ncc2c3ccccc3n(C)c2c1=O (stereo not given)	0.3	-5.0	-1.7	-1.0	6.0	0.3
CC(=O)N(C1=C(Cl)C(=O)c2ccccc2C1=O)C1CCCCC1	11.2	10.3	10.5	-12.9	12.9	44.5*
CC(=O)C[C@@H](O)CC(=O)[C@@H]1OC(=O)CC/C=C\Cc2ccccc21	1.5	2.7	-6.5	25.8*	11.6	-3.5
CCN1C(=O)/C(=C\N2CCCCCC2)SC1=S	1.8	-5.9	32.0*	-22.4	-21.7	69.3*
O=C(CCNC(=O)c1ccc([N+](=O)[O-])cc1)NNC(=O)c1ccccc1F	0.0	1.2	-3.4	26.0*	1.1	-11.2
Cc1ccc(CNC(=O)c2ccc(N3CCC4(CC3)CC(c3ccccc3)=NO4)c(NC(=O)c3ccc(Br)cc3)c2)cc1	0.7	1.9	1.6	1.7	9.9	0.4
O=C(Nc1ccc(Cl)cc1)N1CCC(c2nc(-c3ccc(F)cc3)no2)CC1	20.8	3.4	46.8*	-16.9	-23.8	19.4

Source: PubChem (The Scripps Research Institute Molecular Screening Center)
